Sampled rows, rich in hits. Any-hit rate of the full collection: about 4.9%.
STAT3 activator: activators of IL-6 induced STAT3 signaling; actives 0.91% (n = 190,000); U3A cells, IL-6 STAT3-luciferase reporter, luminescence; 100% = signal with IL-6 EC80 alone; AID 871; activation (% of control), % at 5.6 µM;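 active = activation above the screen-wide mean of compound activation plus 3 SD, cut at about 130% in these data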
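Material: STAT1-lacking human U3A cells, STAT3 luciferase reporter | Benchmarks: IL-6-only wells as 100% reference | Probe or stimulus: IL-6 (33 ng/mL) | Timing: Compound 1 h, then IL-6 6 h at 37 °C | Detection: Luminescence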
NF-kB neuron act: raises NF-kB expression in human neuronal cells; NF-kB reporter expression; hits give high values; fold change at 12.5 µM; actives 1.6% (n = 190,000); AID 1239; in the data active = fold change above about 3.3
APP 5'UTR act: activates APP 5'UTR luciferase reporter; SH-SY5Y APP 5'UTR luciferase reporter, luminescence; zero percent = DMSO vehicle wells; activation, % at 2 µM; actives 1% (n = 190,000); AID 1276;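 active = activation above a set limit, based on mean plus 3 SD of controls, cut at about 140% in these data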
STAT1 act: activators of IFN-gamma induced STAT1 signaling. NIH 3T3 STAT1-luciferase reporter, luminescence; 100% = IFN-gamma alone, no compound. actives 2.6% (n = 200,000). activation (% of control), % at 5.5 µM;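 active = activation above the screen-wide mean activation plus 3 SD, cut at about 130% in these data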
STAT3 blocker: STAT3 signaling inhibition | U3A cells, IL-6 STAT3-luciferase reporter, luminescence; host cell line lacks STAT1 | AID 862 | inhibition, % at 5.5 µM | actives 0.89% (n = 190,000);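 active = inhibition above the mean inhibition across all screened compounds plus 3 SD, cut at about 44% in these data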
STAT1 blocker: reduces IFN-gamma driven STAT1 reporter signal. NIH 3T3 STAT1-luciferase reporter, luminescence. AID 920. actives 0.35% (n = 200,000). inhibition, % at 5.5 µM;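 active = inhibition above a set limit, the mean inhibition across all tested compounds plus 3 SD, cut at about 34% in these data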
Of the large screens only hits and unclear results are named; the others gave an inactive call.

O=C(Nc1cccc(NC(=O)c2cccs2)c1)c1ccco1	none
CC(C)N=C1NN=C(c2ccc(F)cc2)CS1	NF-kB neuron act 3.5, APP 5'UTR act 136
CC(=O)Nc1cc(C(=O)OCC(=O)c2ccc(C)cc2)ccc1C	NF-kB neuron act 3.9, STAT1 act 143.4
COc1ccc(NC(=O)Nc2ccc(N(C)C)cc2)cc1	STAT1 act 137
O=c1c2ccccc2nc2c3ccccc3cnn12	STAT1 act 134
O=C(Nc1ccccn1)c1ccc(NC(=O)c2ccco2)cc1	APP 5'UTR act 159, STAT1 act 129
CCOc1ccc(NC(=O)CN(C)CC(=O)Nc2ccccc2SC)cc1OCC	none
Cc1ccc(CSc2ccc(-c3ccco3)nn2)cc1	NF-kB neuron act 3.3
COCCNC(=O)/C(C#N)=C/c1cc(C)n(C2CCCCC2)c1C	APP 5'UTR act 144, STAT1 act 134
CCCCOc1ccc(-c2[nH]ncc2C=O)cc1	STAT1 act 135
Cc1ccc(CCC(=O)Nc2ccccc2F)s1	STAT1 act 136.6
c1ccc2sc(NC3=NCN(CCN4CCOCC4)CN3)nc2c1	none
Cc1cccc(N2CCC(N=CN(C)C)=N2)c1	none
CCC(CC)NC(=O)Nc1cccc(C)c1C	none
COc1ccc(-c2nc(NC3=NCCCCC3)sc2C)cc1	none
Cc1ccc(NC(=O)N2CCC(c3ccccc3)C2)cc1C (stereo not drawn)	NF-kB neuron act 5.73, APP 5'UTR act 142.7, STAT1 act 150.5
Cc1ccc(-n2cc(C(=O)c3ccc(F)cc3)nn2)cc1Cl	STAT1 act 139.3
CCC(=O)N1CCN(c2ccc(NC(=O)c3ccc([N+](=O)[O-])o3)cc2Cl)CC1	STAT1 act 130
COc1ccc(C2CC(c3ccc4ccccc4c3)=NN2C(=O)CNC2CCCCC2)cc1 (stereo not drawn)	none
Cn1ccnc1SCC(=O)c1ccc2ccccc2c1	APP 5'UTR act 164, STAT1 act 146
Cc1ccc(-c2nc(CN(C)Cc3cccc4cnccc34)c(C)o2)s1	none
Cc1ccc(NC(=S)N2CCSC2c2cccs2)cc1 (stereo not drawn)	none
Cc1ccccc1C(=O)NCCSc1ccccc1	NF-kB neuron act 3.6, STAT1 act 129
CCN1/C(=C/c2cc[n+](CCCS(=O)(=O)[O-])c3ccccc23)Sc2ccccc21	none
Oc1ccc(/C=N/NC2=NCCCCC2)cc1	none
CCC1CCc2c(sc(NC(=O)c3ccco3)c2C(N)=O)C1 (stereo not drawn)	STAT1 act 131
Cc1nn(C(=O)CNC(=O)c2ccccc2)c(C)c1C	none
CN(C)c1ccc(/C=N/NC(=O)c2sccc2-n2cccc2)cc1	STAT1 act 130
CC1(C)CC(=O)C2=C(C1)N1C(=C(C#N)C2c2ccc(Cl)cc2)N=C(N)c2ccccc21 (stereo not drawn)	none
O=C(Nc1ccc(F)c(F)c1)c1ccc2c(c1)OCO2	STAT1 act 138
COC(/C=C/Nc1ccc(Br)cc1)=C(C#N)C#N	none
Cc1csc(SCC(=O)NCc2ccccc2Cl)n1	none
Cc1c([N+](=O)[O-])cc(C(=O)Oc2cccc(C(=S)N3CCOCC3)c2)cc1[N+](=O)[O-]	none
COC(=O)c1sccc1NC(=S)Nc1ccc(F)cc1	none
O=C(Nc1ccc(-c2nc3ncccc3o2)cc1)c1ccc(Br)o1	none
CN(C)c1ccc(/C=C/c2nc3ccccc3s2)cc1	STAT3 blocker 108, STAT1 blocker 91
O=C(Nc1ccc(N2CCCCC2)cc1)c1ccccn1	STAT3 blocker 110, STAT1 blocker 96
CCn1cnc2sc(C(=O)Oc3cccc(C)c3)c(C)c2c1=O	STAT1 act 132
COC(=O)c1cn(NC(=O)c2cc([N+](=O)[O-])ccc2F)c(=O)c2ccccc12	STAT1 act 139
O=C(NC(=S)N1CCCc2ccccc21)c1ccc(Br)cc1	STAT3 activator 133
CC(=O)c1c(C)[nH]c(C(=O)OCCCCN2C(=O)c3ccccc3C2=O)c1C	STAT3 blocker 86.5
O=C(Nc1cccc2nsnc12)c1ccc2c(c1)OCCO2	STAT1 act 132
O=C(Nc1ccccc1Br)c1ccc(OC(=S)N2CCOCC2)cc1	STAT1 act 134.9
C=C(C(=O)c1ccccc1)C(C)C(=C)C(=O)c1ccccc1	NF-kB neuron act 8.52
CCNC(=O)COC(=O)c1sccc1C	none
CCSc1ccccc1C(=O)N=C1NC(=O)CC2C(=O)NCCN12 (stereo not drawn)	none
CCc1nnc(NC(=S)Nc2ccccc2)s1	NF-kB neuron act 3.34, STAT1 act 131.8
COc1ccc(C)cc1N(C(=O)COc1cccc(F)c1)c1nc2ccccc2s1	STAT3 activator 134.3
CCOC(=O)N1CCN(C(=O)C(=O)NN)CC1	none
Cc1cccc2cc(/C=C3\N=C(c4ccccc4)OC3=O)c(N3CCOCC3)nc12	none
N=C1c2ccccc2CN1NC(=O)c1cccc(S(=O)(=O)N2CCCC2)c1	none
Cc1ccc(/C=C2\CCC(C3CCCC3)C2=O)cc1 (stereo not drawn)	APP 5'UTR act 157
CCc1ccc(Oc2cc(C)nc(N)n2)cc1	NF-kB neuron act 3.3, STAT1 act 132
CCOC(=O)CCc1c(C)c2ccc(OCC(=O)OC(C)C)cc2oc1=O	none
Cc1ccccc1NC(=O)C(=O)NC(C)CCc1ccccc1 (stereo not drawn)	none
CCOC(=O)COc1ccc2c(C)cc(=O)oc2c1C(=O)c1ccccc1	none
Cc1snc(SCC(=O)c2ccc(Cl)cc2)c1C#N	none
c1ccc(-c2nc(-c3ccccn3)no2)cc1	STAT3 blocker 98, STAT1 blocker 62
COc1ccc(/C=N/NC(=O)Nc2nonc2N)cc1	STAT1 act 130.5
Cc1ccc(CSc2nnc(SCC(=O)N/N=C/c3c[nH]c4ccccc34)s2)cc1	STAT1 act 131
O=C(Nc1ccc2c(c1)OCO2)Nc1cnccn1	none
NC(=O)c1ccccc1N/C=C/C(=O)c1ccco1	STAT1 act 133.5
COc1ccc(CNc2nc3ccccc3n2C)c(OC)c1	NF-kB neuron act 3.43
COC(=O)Cn1c(C)nc2c(sc3nc(C)cc(C)c32)c1=O	STAT1 act 141.0
Cc1noc(NS(=O)(=O)c2ccc(N/C=C/C(=O)c3cccnc3)cc2)c1C	none
O=C(Nc1cccc(Cl)c1)NC1CC2CCC(C1)N2Cc1cccs1 (stereo not drawn)	none
O=C(CCSc1ccccc1)N1CCOCC1	none
CN(CC(=O)Nc1ccccc1C(F)(F)F)C(=O)COc1cccnc1[N+](=O)[O-]	none
CCCC(=O)Nc1cccc(NC(=O)c2cccc([N+](=O)[O-])c2C)c1	none

Screens from PubChem.
